This is an account of results in PubChem BioAssay.

The source made the active and inactive calls.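 Rule for the calls, unless noted: active = fluorescence slope after compound addition differing from the mean of all tested samples at 99.7% confidence, mostly higher but some lower; inactive = the rest.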

Assay [1] in a line: inhibitors of TNFa-induced NFkB p65 translocation, primary screen, imaging, HUVEC, MLSMR starter and 10KST1 sets (AID 438;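 active = inhibition above 20% together with a positive visual image hit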;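 note: compound added about 3h40 before a 20 min TNFalpha stimulation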;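 for inhibition: signal is the nuclear over cytoplasmic p65 intensity ratio per well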). As to conditions: HUVEC TNFa-induced p65 nuclear translocation; cell count: measured here: nuclei count (cytotoxicity indicator), at 2.08 µM; inhibition: at 2 µM, stronger effect = higher value, 0% TNFa-plus-vehicle, 100% no-TNFa wells.
Assay [2] is described as follows: endothelial E-selectin expression blockers – imaging, HUVEC, immunofluorescence, MLSMR starter and 10KST1 sets, primary screen (AID 487;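 active = visually confirmed hit in the image check and inhibition above 20%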;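 for inhibition: signal is fraction of cell area covered by stained E-selectin grains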;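 for nuclei count: 100% = median nuclei count of all wells on the same plate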). As to conditions: HUVEC TNFalpha-induced E-selectin immunofluorescence imaging, at 2 µM; inhibition: stronger effect = higher value; nuclei count: measured here: cell number, toxicity.
Assay [3] is described as follows: Primary imaging screen for DUSP6 inhibitors that restore phospho-Erk in transfected HeLa cells, chemical complementation (AID 609;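 active = compounds giving at least 50% inhibition in the cell-based MKP-3 phosphatase rescue imaging test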;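 for inhibition: phospho-Erk level distribution per well compared with pooled transfected vehicle control wells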). The note with it: HeLa MKP-3 transfected, phospho-Erk imaging KS statistic, at 10 µM, cells stimulated with TPA for 15 min.
Assay [4] deals with Dual specificity protein phosphatase 6 (Homo sapiens) (UniProt Q16828). Described as above. As to conditions: HeLa MKP-3 transfected, phospho-Erk imaging KS statistic; at 10 µM; stronger effect = higher value; cells stimulated with TPA for 15 min.
Dual specificity protein phosphatase 6 (Homo sapiens), sequence (Q16828 whole entry, looked up): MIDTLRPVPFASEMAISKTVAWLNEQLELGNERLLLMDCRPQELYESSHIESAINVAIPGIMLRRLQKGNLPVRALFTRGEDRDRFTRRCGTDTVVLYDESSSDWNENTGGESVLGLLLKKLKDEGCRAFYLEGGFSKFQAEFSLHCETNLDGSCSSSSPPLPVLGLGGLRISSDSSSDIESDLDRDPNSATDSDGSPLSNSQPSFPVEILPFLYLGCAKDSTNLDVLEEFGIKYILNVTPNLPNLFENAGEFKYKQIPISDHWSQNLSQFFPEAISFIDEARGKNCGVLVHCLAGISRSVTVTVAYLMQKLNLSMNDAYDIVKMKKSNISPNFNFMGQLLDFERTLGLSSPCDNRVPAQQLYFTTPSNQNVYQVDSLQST
Assay [5] has as its target Voltage-gated potassium channel subunit beta-2 (Rattus norvegicus) (UniProt P62483). Put plainly: inhibitors of rat Kvbeta2 reductase activity – biochemical, NADPH fluorescence, primary screen (AID 622;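 active = fluorescence slope higher than the sample average by over 3 SD, cut at about -0.22 in these data, passing the limit was not always enough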;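 note: slope of raw intensity against log time taken from 70 to 1610 s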). The note with it: recombinant KvBeta, 4-cyanobenzaldehyde reduction, at 10 µM, stronger effect = higher value.
Assay [6] shares this target. Put plainly: enhancers of rat Kvbeta2 NADPH turnover – biochemical, NADPH fluorescence, primary screen (AID 623;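 active = NADPH fluorescence slope more negative than the mean of all samples by about 3 SD, 99.7% confidence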;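 note: fluorescence intensity change per second fitted from 20 to 320 s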). The note with it: Recombinant KvBeta, NADPH fluorescence decrease slope, 10 min; at 10 µM; stronger effect = lower value.
The target of assay [7] is Muscarinic acetylcholine receptor M4 (Homo sapiens) (UniProt P08173). Put plainly: M4-linked GIRK flux change, two-sided – cell-based, HEK293 M4/GIRK, thallium flux, BTC-AM, M4 allosteric agonist project, primary screen (AID 625).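 Note: thallium influx through GIRK channels coupled to M4 in HEK293 cells with BTC-AM dye.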 The note with it: at 10 µM, actives lie on both sides. In short, it runs like this:
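assay system = HEK293 cells with M4 receptor and GIRK channels | medium = pH 7.3 thallium assay buffer | doses = 10 µM final, single point | timing = cells overnight at 37 °C, BTC-AM loading 1 h, reads 2 min total | signal = BTC-AM fluorescence, 1 Hz kinetic reads | read-out = post-addition slope, 15–24 s, of baseline-normalized fluorescence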

Assay [8] in a line: inhibitors of larval lipid processing in zebrafish, primary screen, whole organism, PED6 fluorescence, gall bladder and intestine (AID 686;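 active = a full or partial loss of lipid-probe fluorescence in the fish gall bladder, intestine or both, judged by eye; inactive = no fluorescence loss, or compound toxic to the fish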;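 note: larvae 5 to 7 days old with five fish per well; signal comes from phospholipase A2 cleavage of quenched PED6 carried via bile; overnight exposure to compound and PED6 before scoring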). The note with it: Zebrafish larvae PED6 lipid processing, fluorescence scoring; screened at 20 µM (by protocol). In short, it runs like this:
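Also added: quenched phospholipase substrate PED6, 100 nM final, ingested by larvae; System: zebrafish larvae, 5-7 d; Quantity: 5 larvae per well; Compound: 20 µM single dose; Schedule: overnight compound and PED6 incubation; Read-out: visual per-well fluorescence inhibition score; Measured by: By-eye fluorescence microscopy; Medium: E3.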

A short description of assay [9]: loss of swimming-algae plug formation – whole organism, Chlamydomonas reinhardtii, WT vs cilia-less mutant, absorbance, 96-well, primary screen (AID 463189;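 active = inhibition at or above 50% relative to wild type and mutant plate controls; inactive = inhibition below 50%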;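 note: 0% = wild type cc124 cells in DMSO and 100% = ciliumless bld1 mutant cells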). The note with it: Chlamydomonas reinhardtii gravitaxis, OD600 absorbance, 2 days; at 10 µM; stronger effect = higher value.
Where [10] appears, read: measured here: cell density z-score.
Setting [11] is: measured here: nuclear c-Myc green intensity z-score.
The mark [12] stands for this setting: measured here: nuclear pErk red intensity z-score, stronger effect = higher value.

Muscarinic acetylcholine receptor M4 (Homo sapiens), sequence (P08173 whole entry, looked up): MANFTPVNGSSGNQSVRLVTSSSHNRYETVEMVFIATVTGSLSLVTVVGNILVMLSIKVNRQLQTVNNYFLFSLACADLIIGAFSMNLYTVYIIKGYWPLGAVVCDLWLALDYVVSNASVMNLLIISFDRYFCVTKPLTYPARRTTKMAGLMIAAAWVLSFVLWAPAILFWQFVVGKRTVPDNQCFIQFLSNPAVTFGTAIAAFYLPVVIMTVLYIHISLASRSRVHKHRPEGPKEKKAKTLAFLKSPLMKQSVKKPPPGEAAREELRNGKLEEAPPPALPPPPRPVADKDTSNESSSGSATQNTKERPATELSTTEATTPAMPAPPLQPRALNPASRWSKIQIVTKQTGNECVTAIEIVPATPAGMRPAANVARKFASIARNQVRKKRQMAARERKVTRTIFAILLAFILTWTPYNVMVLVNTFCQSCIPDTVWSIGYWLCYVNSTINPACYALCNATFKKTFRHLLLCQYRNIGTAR
Voltage-gated potassium channel subunit beta-2 (Rattus norvegicus), sequence (P62483 whole entry, looked up): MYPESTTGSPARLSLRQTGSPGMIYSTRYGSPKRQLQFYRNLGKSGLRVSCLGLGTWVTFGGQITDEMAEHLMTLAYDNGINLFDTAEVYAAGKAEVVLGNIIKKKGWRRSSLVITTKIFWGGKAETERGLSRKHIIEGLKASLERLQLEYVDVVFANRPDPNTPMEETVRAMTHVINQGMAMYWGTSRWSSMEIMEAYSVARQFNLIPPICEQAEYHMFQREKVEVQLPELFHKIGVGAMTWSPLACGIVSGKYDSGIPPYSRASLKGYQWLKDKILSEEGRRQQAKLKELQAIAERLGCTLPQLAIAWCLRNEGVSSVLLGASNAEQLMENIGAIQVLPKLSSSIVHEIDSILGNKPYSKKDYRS

The term inhibition denotes the relative decrease from the control value, in per cent. Turning to `COc1ccc(C(=O)c2ccc(N3CCOCC3)cc2)c(OC)c1`, in assay [1], the cell count is 624. In addition, the inhibition in assay [1] was -6.6% (inactive); in assay [2], -21.8% (inactive); in assay [4], 5.95% (inactive); in assay [9] it was -11.4% (inactive). The compound also registered a nuclei count in assay [2] of 99.4%. In addition, the figures for the z-score in [3] (setting [10]), in assay [3] (setting [11]) and in [3] (setting [12]) were -2.58, 0.925 and 1.09, respectively. Moreover, the results for the fluorescence slope in assay [5] and in [7] were -0.488 (inactive) and 0.00684 (inactive), respectively. The NADPH fluorescence slope in assay [6] was -6.2e-05 (inactive). The compound was classed as inactive in assay [8].
For `CCCCN(C(=O)CCC(=O)O)C1CC(=O)N(c2ccc(OCCC)cc2)C1=O` (stereo unspecified), the cell count in [1] is 639. Also, the inhibition is 5.2% (inactive) in assay [1], -33% (inactive) in assay [2], -9.53% (inactive) in [4] and -0.122% (inactive) in assay [9]. Also, the nuclei count in assay [2] worked out at 116%. The z-score was -0.992 in assay [3] (setting [10]), -0.45 in assay [3] (setting [11]) and -0.105 in [3] (setting [12]). For the same compound, the fluorescence slope in [5] was -0.464 (inactive); in [7], 0.00463 (inactive). For the same compound, the NADPH fluorescence slope in assay [6] was -2.3e-05 (inactive). In [8], the call was inactive.
Consider `CC(O)CNc1nc2c(c(=O)n(C)c(=O)n2C)n1CCc1ccccc1` (stereo unspecified), for which the cell count in assay [1] is 710. In addition, the inhibition was -2.3% (inactive) in assay [1], -92.1% (inactive) in assay [2], 5.95% (inactive) in assay [4] and 23% (inactive) in [9]. Further, the nuclei count in [2] stood at 180%. Besides, the z-score in assay [3] (setting [10]) was 0.422; in assay [3] (setting [11]), -1.99; in assay [3] (setting [12]) it was 1.04. The fluorescence slope is -0.464 (inactive) in [5] and 0.00739 (inactive) in [7]. In [6], the NADPH fluorescence slope was -0.000209 (active). The compound was classed as inactive in assay [8].
`CCOc1ccc(N=C(NC#N)SCC(=O)NC2CC2)cc1`: the cell count in assay [1] came out at 613. The inhibition in [1] was -1.5% (inactive); in assay [2], -40.6% (inactive); in [4] it was -2.29% (inactive); in [9] it was -3.68% (inactive). Besides, in assay [2], the nuclei count turned out to be 161%. The z-score in [3] (setting [10]) was 0.193; in [3] (setting [11]), 0.708; in assay [3] (setting [12]) it was 0.295. Besides, the fluorescence slope in assay [5] is -0.491 (inactive); in assay [7], 0.00628 (inactive). The NADPH fluorescence slope in assay [6] is -4.8e-05 (inactive). Further, the outcome in [8] was inactive.
Regarding `COC(=O)COc1ccc(Oc2nc(SC)nc(N(C)C)n2)nn1`, the cell count in [1] is 345. In addition, the inhibition in assay [1] is -16.3% (inactive); in assay [2] it was -54.5% (inactive); in assay [4] it was -3.95% (inactive); in [9] it was -8.33% (inactive). The same compound displayed a nuclei count in [2] of 109%. Also, the results for the z-score in assay [3] (setting [10]), in assay [3] (setting [11]) and in [3] (setting [12]) were -0.468, -0.441 and -0.861, respectively. The results for the fluorescence slope in assay [5] and in [7] were -0.461 (inactive) and 0.00594 (inactive), respectively. Further, the NADPH fluorescence slope in assay [6] was -8.1e-05 (inactive). In assay [8], the result was inactive.
For `CC1(C)Cc2c(c(N3CCOCC3)nc3snc(Br)c23)CO1`, in assay [1], the cell count is 489. Moreover, the inhibition in assay [1] was -4.5% (inactive); in assay [2] it was -99.5% (inactive); in [4], 5.42% (inactive); in assay [9] it was 2.33% (inactive). Further, the nuclei count in [2] turned out to be 130%. In addition, the z-score in assay [3] (setting [10]) was -1.77; in assay [3] (setting [11]), 2.53; in [3] (setting [12]), -2.36. Also, the figures for the fluorescence slope in assay [5] and in assay [7] were -0.502 (inactive) and 0.00473 (inactive), respectively. In [6], the NADPH fluorescence slope is -1.8e-05 (inactive). Moreover, the result in assay [8] was inactive.
Take `O=C(C/C(=N/O)c1ccccc1O)C(F)F`: the cell count in assay [1] was found to be 454. The inhibition is -0.6% (inactive) in assay [1], -48.8% (inactive) in [2], 9.37% (inactive) in [4] and -1.93% (inactive) in [9]. This compound had a nuclei count in [2] of 164%. The z-score is -0.709 in [3] (setting [10]), 1.7 in assay [3] (setting [11]) and 1.49 in assay [3] (setting [12]). The fluorescence slope in assay [5] is -0.451 (inactive); in assay [7] it was 0.0043 (inactive). Further, the NADPH fluorescence slope in assay [6] is -2.7e-05 (inactive). Further, the result in assay [8] was inactive.
